Measured values as given in ChEMBL document CHEMBL3774376, “Synthesis, and anticonvulsant activity of new amides derived from 3-methyl- or 3-ethyl-3-methyl-2,5-dioxo-pyrrolidin-1-yl-acetic acids” (Bioorg Med Chem, 2016).
Activity calls are given as the source filed them. The calls are words filed in the database; no cut-off is given here.

Legend:
Mus musculus [1] = test: Neurotoxicity in CD1 albino mouse assessed as acute motor impairment at 300 mg/kg, ip measured after 0.5 hrs by rotarod test; type: toxicity, organism-based; conditions: in vivo
Outline: (§1)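 Male CD-1 mice given 30, 100 or 300 mg/kg ip in 0.5% methylcellulose, tested at 0.5 and 4 h. Motor impairment was scored as failure to keep balance for at least 1 min on a rod rotating at 10 rpm. Minimum dose causing impairment reported.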

Mus musculus [2] = test: Neurotoxicity in CD1 albino mouse assessed as acute motor impairment at 300 mg/kg, ip after 4 hrs by rotarod test; type: toxicity, organism-based; conditions: in vivo; outline: as §1
Mus musculus [3] = test: Anticonvulsant activity in ip dosed CD1 albino mouse assessed as time to peak effect; type: functional
Outline: (§2)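 Quantitation in male CD-1 mice dosed ip at the previously estimated time of peak effect. Seizures were induced by MES or by sc pentylenetetrazole 85 mg/kg; rotarod at 10 rpm assessed motor impairment. Groups of six, at least three doses giving 10-90% effect.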

Mus musculus [4] = test: Anticonvulsant activity in ip dosed CD1 albino mouse assessed as protection against subcutaneous pentylenetetrazole-induced seizures; type: functional; outline: as §2
[5] = Neurotoxicity in ip dosed CD1 albino mouse assessed as acute motor impairment by rotarod test; type: toxicity, organism-based; conditions: in vivo; outline: as §2
Mus musculus [6] = organism: Mus musculus; test: Protection index, ratio of TD50 for CD1 albino mouse to ED50 for protection against maximal electroshock-induced seizures in CD1 albino mouse; outline: as §2
Mus musculus [7] = test: Protection index, ratio of TD50 for CD1 albino mouse to ED50 for protection against subcutaneous pentylenetetrazole-induced seizures in CD1 albino mouse; outline: as §2
Mus musculus [8] = test: Antinociceptive activity in CD1 albino mouse assessed as reduction of formalin-induced licking response in neurogenic phase at 75.60 mg/kg, ip preincubated for 4 hrs measured after 5 mins; type: functional; set-up: scale not given: the % may be the effect or the level left
Mus musculus [9] = test: Antinociceptive activity in CD1 albino mouse assessed as reduction of formalin-induced licking response in inflammatory phase at 75.60 mg/kg, ip preincubated for 4 hrs measured after 15 to 20 mins; type: functional; set-up: scale not given: the % may be the effect or the level left
Mus musculus [10] = test: Antinociceptive activity in CD1 albino mouse assessed as reduction of formalin-induced licking response in inflammatory phase at 75.60 mg/kg, ip preincubated for 4 hrs measured after 20 to 25 mins; type: functional; set-up: scale not given: the % may be the effect or the level left
Mus musculus [11] = test: Antinociceptive activity in CD1 albino mouse assessed as reduction of formalin-induced licking response in inflammatory phase at 75.60 mg/kg, ip preincubated for 4 hrs measured after 25 to 30 mins; type: functional; set-up: scale not given: the % may be the effect or the level left
Mus musculus [12] = test: Local anesthetic activity in CD1 albino mouse assessed prolongation of time reaction at 2 % concentration after 20 secs by tail immersion test relative to vehicle control; type: functional
Outline: (§3)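 Compound at 1 or 2% in 0.5% methylcellulose, injected sc (0.2 ml) about 1 cm from the tail root of male CD-1 mice. After 15 min, the distal 3 cm of the tail was immersed in 50 ± 0.5 °C water and withdrawal time measured, cut off at 20 s. n=8; mean ± SEM; % prolongation relative to vehicle.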

Rattus norvegicus = organism: Rattus norvegicus; test: Displacement of [3H]BTX from voltage-sensitive Na+ channel site 2 in rat cerebral cortex synaptoneurosomes at 100 uM after 60 mins by liquid scintillation spectroscopic analysis; type: tissue-based
Outline: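 Cerebral cortex synaptoneurosomes from rat, tested at 100 µM for inhibition of specific [3H]BTX binding to the voltage-sensitive Na+ channel site 2. Reported as % inhibition of control specific binding; run commercially.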

Mus musculus [13] = test: Anticonvulsant activity in ip dosed CD1 albino mouse assessed as protection against maximal electroshock-induced seizures; type: functional
Mus musculus [14] = test: Anticonvulsant activity in CD1 albino mouse assessed as protection against maximal electroshock-induced seizures at 100 to 300 mg/kg, ip after 0.5 hrs; type: functional; conditions: read-out: MED
Mus musculus [15] = test: Anticonvulsant activity in CD1 albino mouse assessed as protection against maximal electroshock-induced seizures at 100 to 300 mg/kg, ip after 4 hrs; type: functional; conditions: read-out: MED
Mus musculus [16] = test: Anticonvulsant activity in CD1 albino mouse assessed as protection against subcutaneous pentylenetetrazole-induced seizures at 100 to 300 mg/kg, ip after 0.5 hrs; type: functional; conditions: CD1, 0.5 h, read-out: MED
Outline: (§4)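 Male CD-1 mice (16-26 g), compounds ip in 0.5% methylcellulose/water at 30, 100 or 300 mg/kg, 3-4 per group. At 0.5 or 4 h, pentylenetetrazole 85 mg/kg was injected sc. Protection was absence of clonic convulsions (at least 5 s) over a 30 min observation. Minimum active dose recorded.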

Mus musculus [17] = test: Anticonvulsant activity in CD1 albino mouse assessed as protection against subcutaneous pentylenetetrazole-induced seizures at 100 to 300 mg/kg, ip after 4 hrs; type: functional; conditions: CD1, 4 h, read-out: MED; outline: as §4
Mus musculus [18] = test: Neurotoxicity in CD1 albino mouse assessed as acute motor impairment at 100 to 300 mg/kg, ip after 4 hrs by rotarod test; type: toxicity, organism-based; conditions: in vivo; outline: as §1
Mus musculus [19] = test: Antinociceptive activity in CD1 albino mouse assessed as reduction of formalin-induced licking response in neurogenic phase at 32.08 mg/kg, ip preincubated for 4 hrs measured after 5 mins; type: functional; set-up: scale not given: the % may be the effect or the level left
Mus musculus [20] = test: Antinociceptive activity in CD1 albino mouse assessed as reduction of formalin-induced licking response in inflammatory phase at 32.08 mg/kg, ip preincubated for 4 hrs measured after 15 to 20 mins; type: functional; set-up: scale not given: the % may be the effect or the level left
Mus musculus [21] = test: Antinociceptive activity in CD1 albino mouse assessed as reduction of formalin-induced licking response in inflammatory phase at 32.08 mg/kg, ip preincubated for 4 hrs measured after 25 to 30 mins; type: functional; set-up: scale not given: the % may be the effect or the level left
Mus musculus [22] = test: Local anesthetic activity in CD1 albino mouse assessed prolongation of time reaction at 1 % concentration after 20 secs by tail immersion test relative to vehicle control; type: functional; outline: as §3
Mus musculus [23] = test: Anticonvulsant activity in CD1 albino mouse assessed as protection against subcutaneous pentylenetetrazole-induced seizures at 300 mg/kg, ip after 0.5 hrs; type: functional, organism-based; outline: as §4
Mus musculus [24] = test: Anticonvulsant activity in CD1 albino mouse assessed as protection against subcutaneous pentylenetetrazole-induced seizures at 300 mg/kg, ip after 4 hrs; type: functional, organism-based; outline: as §4
Mus musculus [25] = test: Anticonvulsant activity in CD1 mouse assessed as protection against 32 mA-current- for 3 secs induced seizure at 100 mg/kg, ip after 0.5 hrs by 6Hz psychomotor seizure test; type: functional
Outline: (§5)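 Male CD-1 mice given 100 mg/kg ip in 0.5% methylcellulose, four per time point. Corneal stimulation at 32 mA, 0.2 ms monopolar rectangular pulses at 6 Hz for 3 s, from a constant-current device. A mouse was protected if it resumed normal exploratory behavior within 10 s. Reported as number protected over number tested.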

Mus musculus [26] = test: Antinociceptive activity in CD1 albino mouse assessed as reduction of formalin-induced licking response in neurogenic phase at 87.36 mg/kg, ip preincubated for 1 hr measured after 5 mins; type: functional, organism-based
Mus musculus [27] = test: Antinociceptive activity in CD1 albino mouse assessed as reduction of formalin-induced licking response in inflammatory phase at 87.36 mg/kg, ip preincubated for 1 hr measured after 15 to 20 mins; type: functional; set-up: scale not given: the % may be the effect or the level left
Mus musculus [28] = test: Antinociceptive activity in CD1 albino mouse assessed as reduction of formalin-induced licking response in inflammatory phase at 87.36 mg/kg, ip preincubated for 1 hr measured after 25 to 30 mins; type: functional; set-up: scale not given: the % may be the effect or the level left
Mus musculus [29] = test: Anticonvulsant activity in CD1 mouse assessed as protection against 32 mA-current- for 3 secs induced seizure at 100 mg/kg, ip after 1 hrs by 6Hz psychomotor seizure test; type: functional; outline: as §5

Row | inhibition (Rattus norvegicus) | SMILES | Activity (Mus musculus [1]) | Activity (Mus musculus [2]) | Time (Mus musculus [3]) | ED50 (Mus musculus [4]) | TD50 [5] | Ratio TD50/ED50 (Mus musculus [6]) | Ratio TD50/ED50 (Mus musculus [7]) | Activity (Mus musculus [12]) | ED50 (Mus musculus [13]) | minimal effective dose (Mus musculus [14]) | minimal effective dose (Mus musculus [15]) | Activity (Mus musculus [23]) | Activity (Mus musculus [24]) | other results
1 | 33.4% | CC1CC(=O)N(CC(=O)N2CCN(c3ccc(Cl)c(Cl)c3)CC2)C1=O (stereo not drawn) | Non-toxic | Non-toxic | 1 h | 54.1 mg/kg | 263 mg/kg | 3.48 | 4.86 | 14% | 75.6 mg/kg | 300 mg/kg | 100 mg/kg |  |  | Activity (Mus musculus [8]): 61%; Activity (Mus musculus [9]): 100%; Activity (Mus musculus [10]): 95%; Activity (Mus musculus [11]): 95%; minimal effective dose (Mus musculus [16]): 100 mg/kg; minimal effective dose (Mus musculus [17]): 100 mg/kg
2 | 20.9% | CC1CC(=O)N(CC(=O)N2CCN(c3ccc(Cl)cc3)CC2)C1=O (stereo not drawn) | Non-toxic |  | 4 h | > 250 mg/kg | > 500 mg/kg | >15.59 | >2 | 124% | 32.1 mg/kg | 100 mg/kg | 30 mg/kg | inactive | inactive | MTC (Mus musculus [18]): 300 mg/kg; Activity (Mus musculus [19]): 76%; Activity (Mus musculus [20]): 91%; Activity (Mus musculus [21]): 86%; Activity (Mus musculus [22]): 26%
3 | 36.6% | CC1CC(=O)N(CC(=O)N2CCN(c3ccc(F)cc3)CC2)C1=O (stereo not drawn) | Non-toxic | Non-toxic | 1 h |  | > 300 mg/kg | >3.43 |  | 12% | 87.4 mg/kg | 300 mg/kg | 100 mg/kg | inactive | inactive | Activity (Mus musculus [25]): 75%; Activity (Mus musculus [26]): inactive; Activity (Mus musculus [27]): 95%; Activity (Mus musculus [28]): 98%; Activity (Mus musculus [29]): 75%
